From ChEMBL document CHEMBL1141109, “Synthesis of an estrogen receptor beta-selective radioligand: 5-[18F]fluoro-(2R,3S)-2,3-bis(4-hydroxyphenyl)pentanenitrile and comparison of in vivo distribution with 16alpha-[18F]fluoro-17beta-estradiol” (J Med Chem, 2005)

Columns and labels:
[1] = species: Mus musculus; assay: Serum estradiol level in nonestrus mouse BALB/c cell line; (n=3)
[2] = species: Mus musculus; assay: Serum estradiol level in estrus estrogen receptor beta mouse; (n=3); format: functional, organism-based
How it was run: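 Serum was collected and sent to an outside laboratory for radioimmunoassay using reagents intended for human serum. […] Results are in pg/mL as mean ± SD, with three samples per mouse.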

Level [2]: 43.8 pg/mL
SMILES: C[C@]12CC[C@@H]3c4ccc(O)cc4CC[C@H]3[C@@H]1CC[C@@H]2O
Level [1]: 28.7 pg/mL
